Measured values as given in ChEMBL document CHEMBL4616588, “High content phenotypic screening identifies serotonin receptor modulators with selective activity upon breast cancer cell cycle and cytokine signaling pathways” (Bioorg Med Chem, 2020).
The source made the active and inactive calls. No cut-off for these calls is given here.

Legend:
[1] = test system: HCC1954; experiment: Antiproliferative activity against human HCC1954 cells assessed as cell viability incubated for 72 hrs Alamar blue assay; type: functional, cell-based; conditions: HCC1954, 72 h
Method in brief: (§1)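 Parental cells in DMEM with 10% FBS and 2 mM L-glutamine at 37 °C, 5% CO2. Seeded in 96-well plates at a line-optimized density (HCC1954 and T47D, 3000 cells/well) and grown 24 h before treatment. Compounds were incubated 72 h, with 0.1% DMSO (v/v) controls. Alamar Blue was added at 10% v/v for 3 h. Fluorescence was read at ex 540/em 590 nm and normalized to plate DMSO wells.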

[2] = test system: T47D; experiment: Antiproliferative activity against human T47D cells assessed as cell viability incubated for 72 hrs Alamar blue assay; type: functional, cell-based; method in brief: as §1
[3] = test system: HCC1954; experiment: Antiproliferative activity against human HCC1954 cells assessed as reduction in cell number at 10 uM incubated for 72 hrs Alamar blue assay; type: functional, cell-based; method in brief: as §1
[4] = test system: T47D; experiment: Antiproliferative activity against human T47D cells assessed reduction in cell number at 10 uM incubated for 72 hrs by Alamar blue assay; type: functional, cell-based; method in brief: as §1
[5] = test system: HCC1954; experiment: Antiproliferative activity against human HCC1954 cells assessed as reduction in cell number at 1 uM incubated for 72 hrs Alamar blue assay; type: functional, cell-based; method in brief: as §1
[6] = test system: T47D; experiment: Induction of morphological changes in human T47D cells assessed as number of nuclei incubated for 48 hrs by Hoechst 33342, SYTO14, Phalloidin-594, Wheat germ agglutinin-594, Concavalin-488, MitoTracker DeepRed staining based wide field fluorescent microscopic method; type: functional, cell-based
Method in brief: (§2)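 Parental HCC1954 or T47D cells were seeded at 3000 cells/well in 96-well or 1500 cells/well in 384-well optical imaging plates and grown 24 h. Compounds were given for 48 h at up to 10 μM, with 0.1% DMSO and 0.3 μM staurosporine controls. Cells were fixed in 4% paraformaldehyde for 30 min at RT, then Cell Painting stained for 30 min in the dark […]. Imaging used wide-field fluorescence, and nuclei were segmented from the Hoechst channel and counted.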

[7] = test system: HCC1954; experiment: Induction of morphological changes in human HCC1954 cells at 10 uM incubated for 48 hrs by Hoechst 33342, SYTO14, Phalloidin-594, Wheat germ agglutinin-594, Concavalin-488, MitoTracker DeepRed staining based wide field fluorescent microscopic method; type: functional, cell-based; method in brief: as §2
[8] = test system: T47D; experiment: Induction of morphological changes in human T47D cells at 10 uM incubated for 48 hrs by Hoechst 33342, SYTO14, Phalloidin-594, Wheat germ agglutinin-594, Concavalin-488, MitoTracker DeepRed staining based wide field fluorescent microscopic method; type: functional, cell-based; method in brief: as §2
[9] = test system: HCC1954; experiment: Induction of morphological changes in human HCC1954 cells assessed as number of nuclei incubated for 48 hrs by Hoechst 33342, SYTO14, Phalloidin-594, Wheat germ agglutinin-594, Concavalin-488, MitoTracker DeepRed staining based wide field fluorescent microscopic method; type: functional, cell-based; conditions: HCC1954, 48 h; method in brief: as §2
[10] = test system: T47D; experiment: Antiproliferative activity against human T47D cells assessed reduction in cell number at 1 uM incubated for 72 hrs by Alamar blue assay; type: functional, cell-based; method in brief: as §1
[11] = test system: T47D; experiment: Effect on cell cycle pathway in human T47D cells assessed as fold enrichment in mitotic genes incubated for 24 hrs relative to control; type: functional
Method in brief: (§3)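 T47D cells were seeded in 6-well plates for 24 h, then drug-treated for 24 h. RNA was extracted with on-column DNase digestion and checked by A260/A280, and concentrations were normalized. 100 ng RNA was run on the nCounter PanCancer Pathways Panel. Data were normalized per NanoString protocol, and the advanced analysis module calculated differential ratios against DMSO.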

[12] = test system: T47D; experiment: Induction of cell cycle arrest in human T47D cells assessed as downregulation in CCNA2 RNA incubated for 24 hrs; type: functional, cell-based; method in brief: as §3
[13] = test system: T47D; experiment: Effect on TNFR1 pathway in human T47D cells assessed as fold enrichment in AP1 family of transcription factors incubated for 24 hrs relative to control; type: functional; method in brief: as §3
[14] = test system: T47D; experiment: Effect on TNFR1 pathway in human T47D cells assessed as fold enrichment in MAP kinase activation genes incubated for 24 hrs relative to control; type: functional; method in brief: as §3
[15] = test system: T47D; experiment: Effect on cell cycle pathway in human T47D cells assessed as fold enrichment in S Phase genes incubated for 24 hrs relative to control; type: functional; method in brief: as §3
[16] = test system: T47D; experiment: Induction of cell cycle arrest in human T47D cells assessed as downregulation in CCND1 RNA incubated for 24 hrs; type: functional, cell-based; method in brief: as §3
[17] = test system: T47D; experiment: Induction of cell cycle arrest in human T47D cells assessed as downregulation in CCNE2 RNA incubated for 24 hrs; type: functional, cell-based; method in brief: as §3
[18] = test system: T47D; experiment: Effect on cell cycle pathway in human T47D cells assessed as fold enrichment in G1/S transition genes incubated for 24 hrs relative to control; type: functional; method in brief: as §3
[19] = test system: T47D; experiment: Effect on TNFR1 pathway in human T47D cells assessed as fold enrichment in TNFR1-induced proapoptotic signaling incubated for 24 hrs relative to control; type: functional; method in brief: as §3
[20] = test system: T47D; experiment: Effect on TNFR1 pathway in human T47D cells assessed as fold enrichment in MAPK targets/nuclear events mediated by MAP kinases incubated for 24 hrs relative to control; type: functional; method in brief: as §3
[21] = test system: T47D; experiment: Effect on cell cycle pathway in human T47D cells assessed as fold enrichment in cell cycle checkpoint genes incubated for 24 hrs relative to control; type: functional; method in brief: as §3
[22] = test system: T47D; experiment: Effect on cell cycle pathway in human T47D cells assessed as fold enrichment in cell cycle genes incubated for 24 hrs relative to control; type: functional; method in brief: as §3
[23] = test system: T47D; experiment: Effect on TNFR1 pathway in human T47D cells assessed as fold enrichment in RAF-independent MAPK1/3 activation genes incubated for 24 hrs relative to control; type: functional; method in brief: as §3

Structure (SMILES)	EC50 [1] [µM]	EC50 [2] [µM]	Activity [3]	Activity [4]	Activity [5]	EC50 [6] [µM]	Activity [7]	Activity [8]	EC50 [9] [µM]	Activity [10]	other results
CNCCCC1c2ccccc2C=Cc2ccccc21 [PROTRIPTYLINE]	> 10	> 10	inactive	Active	inactive	7.7	inactive	Active	> 10	inactive	–
CN(C)CCCN1c2ccccc2Sc2ccc(C(F)(F)F)cc21 [TRIFLUPROMAZINE]	> 10	8.6	inactive	Active	inactive	5.4	inactive	Active	> 10	inactive	fold change (FC) [11]: 7.55; Activity [12]: Active; fold change (FC) [13]: 14.91; fold change (FC) [14]: 6.02; fold change (FC) [15]: 10.15; Activity [16]: Active; Activity [17]: Active; fold change (FC) [18]: 11.45; fold change (FC) [19]: 17.4; fold change (FC) [20]: 1.015; fold change (FC) [21]: 11.45; fold change (FC) [22]: 7.33; fold change (FC) [23]: 6.96
